# Read-outs that look alike come from different tables or passages of the source.
# What was measured:
# [1] = Aqueous solubility, HPLC-based method; type: physicochemical
# CYP2B6 = biological target: T1, CYP2B6 (Homo sapiens, UniProt P20813); test: Cytochrome P450 inhibition; type: in vitro ADME; conditions: up to 10 μM of 3a
# T1 sequence (P20813 1-491): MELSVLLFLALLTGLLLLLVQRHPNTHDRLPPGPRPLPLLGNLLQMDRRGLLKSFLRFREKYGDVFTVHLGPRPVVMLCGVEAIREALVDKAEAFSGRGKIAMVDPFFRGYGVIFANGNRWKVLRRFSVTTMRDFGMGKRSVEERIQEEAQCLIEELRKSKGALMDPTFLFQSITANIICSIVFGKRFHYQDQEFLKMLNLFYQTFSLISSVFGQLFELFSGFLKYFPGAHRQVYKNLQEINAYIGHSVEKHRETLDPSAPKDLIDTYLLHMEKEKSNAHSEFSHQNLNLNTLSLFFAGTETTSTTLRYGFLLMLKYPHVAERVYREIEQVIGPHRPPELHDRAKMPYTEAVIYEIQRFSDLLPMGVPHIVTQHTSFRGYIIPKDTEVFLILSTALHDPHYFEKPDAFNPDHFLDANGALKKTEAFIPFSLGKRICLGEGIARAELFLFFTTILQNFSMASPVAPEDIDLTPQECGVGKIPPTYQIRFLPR
# CYP2D6 = CYP2D6 (Homo sapiens, UniProt P10635); test: Cytochrome P450 inhibition; type: in vitro ADME; conditions: up to 10 μM of 3a
# CYP2C19 = CYP2C19 (Homo sapiens, UniProt P33261); test: Cytochrome P450 inhibition; type: in vitro ADME; conditions: up to 10 μM of 3a
# ClockΔ19 mutant mice = test: Locomotor activity in CLOCK mutant mice; type: in vivo; conditions: 12.5 mgkg^−1 i.p. once a day for five days, 2 h recording
# CYP2C9 = CYP2C9 (Homo sapiens, UniProt P11712); test: Cytochrome P450 inhibition; type: in vitro ADME; conditions: up to 10 μM of 3a
# [2] = Mouse liver microsomal stability; type: in vitro ADME; conditions: 60 min, 1 and 10 μM
# CYP3A4 = CYP3A4 (Homo sapiens, UniProt P08684); test: Cytochrome P450 inhibition; type: in vitro ADME; conditions: up to 10 μM of 3a
# C57BL/6J male mice [3] = test: Amphetamine–chlordiazepoxide locomotor hyperactivity procedure; type: in vivo
# C57BL/6J male mice [4] = test: Prepulse inhibition of the acoustic startle response; type: in vivo; conditions: 30 min pretreatment
# Summary of the method: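 Male C57BL/6J mice given test compound (10 or 25 mgkg−1) or vehicle i.p. in 10% DMSO, 30 min before testing. 5 min habituation to 70 dB background noise, then six startle-alone trials. Ten blocks of randomized null, 120 dB startle, prepulse (4/8/12 dB above background)+startle, and prepulse-alone trials. PPI = [1−(prepulse+startle)/startle amplitude]×100%. n=8–14 per group; repeated-measures ANOVA.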
# CYP1A2 = biological target: T2, CYP1A2 (Homo sapiens, UniProt P05177); test: Cytochrome P450 inhibition; type: in vitro ADME; conditions: up to 10 μM of 3a
# T2 sequence (P05177 1-516): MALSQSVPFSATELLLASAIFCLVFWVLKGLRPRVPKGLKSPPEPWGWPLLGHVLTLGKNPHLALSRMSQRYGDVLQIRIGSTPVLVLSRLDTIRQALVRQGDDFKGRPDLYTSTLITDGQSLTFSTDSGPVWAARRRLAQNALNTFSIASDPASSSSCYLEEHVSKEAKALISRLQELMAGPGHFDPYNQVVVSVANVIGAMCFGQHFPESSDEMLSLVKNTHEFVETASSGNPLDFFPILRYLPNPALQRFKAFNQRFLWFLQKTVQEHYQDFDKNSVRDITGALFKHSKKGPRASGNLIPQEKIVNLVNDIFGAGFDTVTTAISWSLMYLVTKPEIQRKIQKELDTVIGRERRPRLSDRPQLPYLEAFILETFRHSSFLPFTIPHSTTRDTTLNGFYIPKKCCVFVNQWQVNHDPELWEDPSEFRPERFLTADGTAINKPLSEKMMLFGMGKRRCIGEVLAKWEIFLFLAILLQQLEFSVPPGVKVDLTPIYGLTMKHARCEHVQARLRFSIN
# [5] = Human liver microsomal stability; type: in vitro ADME; conditions: 60 min, 1 and 10 μM
# 15 kinases = test: Selectivity studies against 15 kinases; type: biochemical; conditions: 15 kinases (Supporting Information)
# human GSK-3β = human GSK-3β (Homo sapiens, UniProt P49841); test: In vitro GSK-3β inhibition: phosphorylation of primed substrate; type: biochemical
# [6] = primed substrate 20 μm, 10 μm ATP, tested at Reaction Biology Inc.
# Sequence of human GSK-3β (P49841 whole entry): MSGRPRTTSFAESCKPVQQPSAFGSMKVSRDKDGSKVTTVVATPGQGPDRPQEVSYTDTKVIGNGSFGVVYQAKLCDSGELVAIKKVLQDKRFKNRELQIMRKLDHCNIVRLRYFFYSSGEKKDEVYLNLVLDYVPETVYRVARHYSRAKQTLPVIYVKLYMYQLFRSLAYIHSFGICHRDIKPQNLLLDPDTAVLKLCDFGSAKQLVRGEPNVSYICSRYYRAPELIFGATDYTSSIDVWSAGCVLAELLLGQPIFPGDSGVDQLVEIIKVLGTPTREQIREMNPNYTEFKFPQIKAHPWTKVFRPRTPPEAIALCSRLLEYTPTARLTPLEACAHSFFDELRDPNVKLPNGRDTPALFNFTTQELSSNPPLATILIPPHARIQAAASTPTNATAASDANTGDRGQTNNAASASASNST
# Sequence of CYP3A4 (P08684 whole entry): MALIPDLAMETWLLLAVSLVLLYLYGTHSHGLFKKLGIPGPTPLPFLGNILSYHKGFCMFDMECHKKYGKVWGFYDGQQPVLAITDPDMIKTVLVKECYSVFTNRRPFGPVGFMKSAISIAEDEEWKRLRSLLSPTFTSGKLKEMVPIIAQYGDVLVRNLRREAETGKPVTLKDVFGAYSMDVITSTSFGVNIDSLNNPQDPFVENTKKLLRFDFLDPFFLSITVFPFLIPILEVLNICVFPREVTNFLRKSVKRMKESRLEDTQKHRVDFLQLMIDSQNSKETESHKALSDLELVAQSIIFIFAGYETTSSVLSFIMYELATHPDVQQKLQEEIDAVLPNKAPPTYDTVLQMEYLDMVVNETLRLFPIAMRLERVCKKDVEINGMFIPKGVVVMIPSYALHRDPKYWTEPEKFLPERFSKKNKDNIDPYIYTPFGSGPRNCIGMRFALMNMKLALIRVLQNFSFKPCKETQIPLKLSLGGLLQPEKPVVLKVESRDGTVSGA
# Sequence of CYP2D6 (P10635 whole entry): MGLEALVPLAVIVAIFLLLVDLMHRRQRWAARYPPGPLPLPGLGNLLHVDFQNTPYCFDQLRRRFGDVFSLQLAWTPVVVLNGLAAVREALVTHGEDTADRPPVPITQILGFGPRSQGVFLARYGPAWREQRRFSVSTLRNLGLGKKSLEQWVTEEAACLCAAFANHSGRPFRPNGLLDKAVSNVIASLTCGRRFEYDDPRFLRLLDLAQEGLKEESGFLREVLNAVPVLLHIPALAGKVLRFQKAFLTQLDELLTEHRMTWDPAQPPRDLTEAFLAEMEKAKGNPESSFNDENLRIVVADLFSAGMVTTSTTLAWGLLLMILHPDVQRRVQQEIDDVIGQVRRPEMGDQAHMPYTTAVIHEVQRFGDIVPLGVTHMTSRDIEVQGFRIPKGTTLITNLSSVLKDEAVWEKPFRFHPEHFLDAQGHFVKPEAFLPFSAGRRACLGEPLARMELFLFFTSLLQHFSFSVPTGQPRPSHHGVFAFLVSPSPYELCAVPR
# Sequence of CYP2C19 (P33261 whole entry): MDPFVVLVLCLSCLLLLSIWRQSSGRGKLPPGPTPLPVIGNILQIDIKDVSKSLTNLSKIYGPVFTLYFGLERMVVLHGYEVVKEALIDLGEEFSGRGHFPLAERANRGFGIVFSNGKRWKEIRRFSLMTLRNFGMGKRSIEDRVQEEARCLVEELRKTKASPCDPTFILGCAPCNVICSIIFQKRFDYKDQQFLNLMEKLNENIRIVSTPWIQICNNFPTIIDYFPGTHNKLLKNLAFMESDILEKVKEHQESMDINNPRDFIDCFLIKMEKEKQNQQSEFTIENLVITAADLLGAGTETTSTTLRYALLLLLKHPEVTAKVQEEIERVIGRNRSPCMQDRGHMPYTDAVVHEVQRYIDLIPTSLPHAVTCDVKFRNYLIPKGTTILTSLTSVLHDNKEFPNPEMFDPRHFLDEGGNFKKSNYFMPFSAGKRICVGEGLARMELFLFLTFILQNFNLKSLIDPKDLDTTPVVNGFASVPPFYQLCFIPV
# Sequence of CYP2C9 (P11712 whole entry): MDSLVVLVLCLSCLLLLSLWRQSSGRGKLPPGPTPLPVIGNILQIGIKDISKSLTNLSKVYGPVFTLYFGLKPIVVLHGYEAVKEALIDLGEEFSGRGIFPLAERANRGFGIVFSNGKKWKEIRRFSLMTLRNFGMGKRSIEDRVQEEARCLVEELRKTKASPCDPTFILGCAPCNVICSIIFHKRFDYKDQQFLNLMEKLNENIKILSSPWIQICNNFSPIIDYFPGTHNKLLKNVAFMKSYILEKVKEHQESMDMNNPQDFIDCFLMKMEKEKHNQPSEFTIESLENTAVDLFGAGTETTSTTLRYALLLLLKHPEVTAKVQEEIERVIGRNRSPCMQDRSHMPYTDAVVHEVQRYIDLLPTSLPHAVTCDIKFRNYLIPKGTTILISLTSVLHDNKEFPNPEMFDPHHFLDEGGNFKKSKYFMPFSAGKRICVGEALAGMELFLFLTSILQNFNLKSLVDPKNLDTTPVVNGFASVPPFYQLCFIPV
smiles,measurement,setting,value
"O=C1NC(=O)C(c2cn(C3CCNCC3)c3ccccc23)=C1c1coc2ccccc12 [Compound 3a, 3-Benzofuran-3-yl-4-(1-piperidin-4-yl-1H-indol-3-yl)-pyrrole-2,5-dione]",aqueous solubility,[1],196 mgL^−1
same,CYP2B6 inhibition,CYP2B6,≤ 30%
same,CYP2D6 inhibition,CYP2D6,≤ 30%
same,CYP2C19 inhibition,CYP2C19,≤ 30%
same,locomotor hyperactivity in response to novelty (beam breaks),ClockΔ19 mutant mice,attenuation of the locomotor hyperactivity
same,CYP2C9 inhibition,CYP2C9,≤ 30%
same,compound remained after incubation with liver microsomes,[2],more than 83%
same,CYP3A4 inhibition,CYP3A4,≤ 30%
same,activity in the Amph/CDP assay,"C57BL/6J male mice [3]; 3 mgkg^−1 i.p., 5 min pretreatment",not active
same,baseline locomotor activity,C57BL/6J male mice [3]; doses higher than 10 mgkg^−1,reductions in baseline locomotor activity
same,prepulse inhibition (PPI),C57BL/6J male mice [4]; 10 mgkg^−1 i.p.,not active
same,prepulse inhibition (PPI),C57BL/6J male mice [4]; 25 mgkg^−1 i.p.,enhanced PPI
same,CYP1A2 inhibition,CYP1A2,≤ 30%
same,compound remained after incubation with liver microsomes,[5],more than 83%
same,kinase selectivity,15 kinases,reasonably selective amongst other kinases with the exception of PKA and PKC-b2
same,IC50,human GSK-3β,67 ± 6 nM
"O=C1NC(=O)C(c2cn(C3CCN(C(=O)N4CCOCC4)CC3)c3ccccc23)=C1c1coc2ccccc12 [Compound 3k, 3-Benzofuran-3-yl-4-{1-[1-(morpholine-4-carbonyl)-piperidin-4-yl]-1H-indol-3-yl}-pyrrole-2,5-dione]",IC50,human GSK-3β,10 ± 2 nM
"O=C1NC(=O)C(c2cn(C3CCN(Cc4ccncc4)CC3)c3ccccc23)=C1c1coc2ccccc12 [Compound 3j, 3-Benzofuran-3-yl-4-[1-(1-pyridin-4-ylmethyl-piperidin-4-yl)-1H-indol-3-yl]-pyrrole-2,5-dione]",IC50,human GSK-3β,65 ± 4 nM
"O=C1NC(=O)C(c2cn(C3CCN(C(=O)c4ccccn4)CC3)c3ccccc23)=C1c1coc2ccccc12 [Compound 3l, 3-Benzofuran-3-yl-4-{1-[1-(pyridine-2-carbonyl)-piperidin-4-yl]-1H-indol-3-yl}-pyrrole-2,5-dione]",IC50,human GSK-3β,6 ± 1 nM
"COc1cccc2c(C3=C(c4cn(C5CCNCC5)c5ccccc45)C(=O)NC3=O)coc12 [Compound 3c, 3-(7-Methoxy-benzofuran-3-yl)-4-(1-piperidin-4-yl-1H-indol-3-yl)-pyrrole-2,5-dione]",IC50,human GSK-3β,134 ± 5 nM
"COc1ccc2c(C3=C(c4cn(C5CCNCC5)c5ccccc45)C(=O)NC3=O)coc2c1 [Compound 3b, 3-(6-Methoxy-benzofuran-3-yl)-4-(1-piperidin-4-yl-1H-indol-3-yl)-pyrrole-2,5-dione]",IC50,human GSK-3β,629 ± 32 nM
"O=C1NC(=O)C(c2cn(C3CCNCC3)c3ccc(F)cc23)=C1c1coc2ccccc12 [Compound 3d, 3-Benzofuran-3-yl-4-(5-fluoro-1-piperidin-4-yl-1H-indol-3-yl)-pyr-role-2,5-dione]",IC50,human GSK-3β; [6],30 ± 4 nM
"O=C1NC(=O)C(c2cn(C3CCNCC3)c3ccc(Cl)cc23)=C1c1coc2ccccc12 [Compound 3e, 3-Benzofuran-3-yl-4-(5-chloro-1-piperidin-4-yl-1H-indol-3-yl)-pyr-role-2,5-dione]",IC50,human GSK-3β; [6],272 ± 27 nM
"COc1cccc2c(C3=C(c4cn(C5CCNCC5)c5ccc(F)cc45)C(=O)NC3=O)coc12 [Compound 3g, 3-(5-Fluoro-1-piperidin-4-yl-1H-indol-3-yl)-4-(7-methoxy-benzo-furan-3-yl)-pyrrole-2,5-dione]",IC50,human GSK-3β,28 ± 4 nM
"NCC(=O)N1CCC(n2cc(C3=C(c4coc5ccccc45)C(=O)NC3=O)c3ccccc32)CC1 [Compound 3p, 3-{1-[1-(2-Amino-acetyl)-piperidin-4-yl]-1H-indol-3-yl}-4-benzofuran-3-yl-pyrrole-2,5-dione]",IC50,human GSK-3β,55 ± 2 nM
"O=C1NC(=O)C(c2cn(C3CCN(Cc4ccccn4)CC3)c3ccccc23)=C1c1coc2ccccc12 [Compound 3i, 3-Benzofuran-3-yl-4-[1-(1-pyridin-2-ylmethyl-piperidin-4-yl)-1H-indol-3-yl]-pyrrole-2,5-dione]",IC50,human GSK-3β,110 ± 4 nM
"Cc1nonc1C(=O)N1CCC(n2cc(C3=C(c4coc5ccccc45)C(=O)NC3=O)c3ccccc32)CC1 [Compound 3q, 3-Benzofuran-3-yl-4-{1-[1-(4-methyl-furazan-3-carbonyl)-piperidin-4-yl]-1H-indol-3-yl}-pyrrole-2,5-dione]",IC50,human GSK-3β,25 ± 2 nM
"CN1CCC(n2cc(C3=C(c4coc5ccccc45)C(=O)NC3=O)c3ccccc32)CC1 [Compound 3h, 3-Benzofuran-3-yl-4-[1-(1-methyl-piperidin-4-yl)-1H-indol-3-yl]-pyrrole-2,5-dione]",IC50,human GSK-3β,155 ± 2 nM
"O=C1NC(=O)C(c2cn(C3CCN(C(=O)c4cnccn4)CC3)c3ccccc23)=C1c1coc2ccccc12 [Compound 3o, 3-Benzofuran-3-yl-4-{1-[1-(pyrazine-2-carbonyl)-piperidin-4-yl]-1H-indol-3-yl}-pyrrole-2,5-dione]",IC50,human GSK-3β,4 ± 1 nM
"O=C1NC(=O)C(c2cn(C3CCN(C(=O)c4ccncc4)CC3)c3ccccc23)=C1c1coc2ccccc12 [Compound 3n, 3-Benzofuran-3-yl-4-{1-[1-(pyridine-4-carbonyl)-piperidin-4-yl]-1H-indol-3-yl}-pyrrole-2,5-dione]",IC50,human GSK-3β,4 ± 1 nM
"O=C1NC(=O)C(c2cn(C3CCNCC3)c3ccc(Br)cc23)=C1c1coc2ccccc12 [3 f, 3-Benzofuran-3-yl-4-(5-bromo-1-piperidin-4-yl-1H-indol-3-yl)-pyr-role-2,5-dione]",IC50,human GSK-3β; [6],684 ± 17 nM
"O=C1NC(=O)C(c2cn(C3CCN(C(=O)c4cccnc4)CC3)c3ccccc23)=C1c1coc2ccccc12 [Compound 3m, 3-Benzofuran-3-yl-4-{1-[1-(pyridine-3-carbonyl)-piperidin-4-yl]-1H-indol-3-yl}-pyrrole-2,5-dione]",IC50,human GSK-3β,8 ± 2 nM

# From PMC3428230 (ChemMedChem, 2011)
